Source: PubChem BioAssay
hERG rescue = hERG (human) protection from proarrhythmic block. Q12809. CHO-hERG, FluxOR thallium flux, dofetilide IC70 present. activation (rescue from dofetilide block), less the hit threshold, % at 10 µM. hit rate 0.51% among 310,000;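 active = activation above the mean of controls blocked by dofetilide plus 5 SD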;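 note: thallium influx through hERG after potassium depolarization seen as dye fluorescence rise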
Kir21 block = blocks the mouse Kir2.1 inward-rectifier potassium channel; HEK293-Kir2.1, FluxOR thallium flux fluorescence; active compounds read low; B-score at 10 µM; hit rate 0.85% among 310,000;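 active = fluorescence ratio B-score at or below minus 3 SD of library scores, with starting-brightness B-score within 2 SD, cut at about -4.2 in these data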;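 note: channel flux triggered by added potassium and thallium sulfate stimulus; B-score of peak minus minimum fluorescence over baseline after thallium stimulus; more negative B-score means stronger Kir2.1 block with less thallium influx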
KCNQ1 block = human KCNQ1 channel inhibition. AID 2642. CHO-K1 KCNQ1, FluxOR thallium flux fluorescence; active compounds read high. P51787. hit rate 1.3% among 310,000. B-score at 10 µM;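 active = compounds whose thallium flux B-score, printed positive for inhibition, exceeds three library SD while starting fluorescence stays within three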;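 note: channel opened by potassium depolarization with thallium stimulus after 20 min compound exposure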
Target sequence (P51787 whole entry, looked up): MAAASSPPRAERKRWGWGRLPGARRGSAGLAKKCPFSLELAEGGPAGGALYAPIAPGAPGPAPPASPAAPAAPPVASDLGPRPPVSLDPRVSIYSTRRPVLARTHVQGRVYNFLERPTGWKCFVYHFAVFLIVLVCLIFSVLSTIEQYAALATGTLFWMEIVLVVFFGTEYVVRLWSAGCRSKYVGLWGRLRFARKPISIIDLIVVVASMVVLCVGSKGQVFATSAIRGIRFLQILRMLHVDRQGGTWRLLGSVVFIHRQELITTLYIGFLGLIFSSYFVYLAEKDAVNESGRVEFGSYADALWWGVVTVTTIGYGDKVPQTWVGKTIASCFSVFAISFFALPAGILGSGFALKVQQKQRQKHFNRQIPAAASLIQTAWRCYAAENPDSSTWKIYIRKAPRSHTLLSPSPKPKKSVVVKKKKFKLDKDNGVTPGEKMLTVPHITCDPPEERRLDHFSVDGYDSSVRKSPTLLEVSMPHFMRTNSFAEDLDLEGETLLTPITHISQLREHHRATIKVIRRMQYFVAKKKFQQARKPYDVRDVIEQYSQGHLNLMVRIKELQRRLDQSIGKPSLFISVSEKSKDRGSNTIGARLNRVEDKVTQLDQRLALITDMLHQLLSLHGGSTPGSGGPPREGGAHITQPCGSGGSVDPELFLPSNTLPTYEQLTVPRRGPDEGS
KCNQ1 act = human KCNQ1 channel potentiation or activation; AID 2648; hit rate 0.35% among 310,000; P51787; CHO-K1 KCNQ1, thallium flux FluxOR fluorescence; active compounds read high; B-score at 10 µM;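 active = fluorescence ratio B-score, a plate-corrected score, at least three library SD, with initial intensity B-score within 5 SD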
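Test system: CHO-K1 cells stably expressing KCNQ1 / Medium: assay buffer / Also added: depolarizing K+/Tl+ stimulus, K2SO4 and Tl2SO4 each 12.5 mM in 5x stock / Incubation: 90 min dye loading and 20 min compound exposure, both at room temperature / Signal: thallium influx via FluxOR fluorescence, kinetic imaging / Evaluation: B score of baseline-normalized fluorescence ratio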
KCNK3 block = human KCNK3 channel inhibition, primary screen | B-score at 10 µM | CHO-KCNK3 thallium flux, FluxOR fluorescence; active compounds read low | hit rate 0.84% among 340,000 | AID 602410;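 active = B-score under library mean minus 4 SD, starting fluorescence ratio at most library mean plus 5 SD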;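 note: more negative B-score means stronger inhibition of thallium flux through KCNK3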
KCNK9 block = inhibitors of human KCNK9 two-pore domain potassium channel; Q9NPC2; AID 488922; B-score at 10 µM; HEK293 KCNK9, FluxOR thallium flux fluorescence; active compounds read low; hit rate 1.2% among 310,000;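 active = ratio B-score over 3 SD below the library mean, with starting fluorescence within 5 SD of its mean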;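 note: negative B-score means less thallium flux so channel inhibition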
* = called active by the depositor; i = inactive; . = not tested or not shown. Rows were chosen to be rich in hits. Some 3.7% of all compounds tested hit in one or more screens of this group.

SMILES	hERG rescue	Kir21 block	KCNQ1 block	KCNQ1 act	KCNK3 block	KCNK9 block
O=C(CCNc1ccc(Cl)cc1)c1cccs1	-6.2	0.03	i	i	i	i
COc1cc(/C=C2/C(=O)N(c3cccc(Br)c3)N=C2C)cc(OC)c1O	-7.8	1.34	8*	i	i	i
Cc1nnc(C)n1/N=C/c1cc(Br)cc(Br)c1O	12.2*	-2.56	i	15*	i	i
CCCN(Cc1nnc(-c2ccccc2Cl)o1)C(=O)c1cccc(S(=O)(=O)N2CCOCC2)c1	-9.5	-0.35	i	i	i	i
C=CCNc1nnc(SCC(=O)N2CCC(C(N)=O)CC2)s1	-4.2	2.76	i	9*	i	i
COc1cc(/C=C2\C(=O)ON=C2c2ccc(Cl)cc2)ccc1O	-10.5	-4.75*	i	i	i	i
COc1ccc(-c2noc(CSc3nnc(CCc4ccccc4)n3-c3ccccc3)n2)cc1OC	-12.4	-0.33	i	i	-9.66*	i
Cc1ccc(C)c(Cn2c(O)c(N=NC(=S)Nc3ccccc3F)c3ccccc32)c1	4.7*	-0.06	i	i	i	i
COc1ccccc1CN1CCCC(CN(CCN(C)C)C(=O)c2ccc(C)cc2)C1 (centres undefined)	-13.7	-0.54	i	i	i	i
CNC(=O)COc1ncnc2scc(-c3ccc(F)cc3)c12	-14.4	1.2	i	i	i	i
COc1ccc2[nH]cc(CCNC(=O)c3ccccc3Cl)c2c1	-8.2	-0.99	i	i	i	i
CCc1cccc(NC(=O)C2CCN(c3ncnc4sc(C)c(C)c34)CC2)c1	.	.	.	.	-10.8*	.
O=C1CCC(C(=O)N2CCCCO2)CN1Cc1ccc(Cl)cc1 (centres undefined)	1.1	-0.66	i	i	i	i
Cc1ccc(Cl)cc1NC(=S)NCCCSC1CCCCC1	-14.4	-0.82	8*	i	i	i
Cc1ccc2c(c1)/C(=C/c1ccccc1C)C(=O)N2	-0.7	0.75	i	i	i	i
O=C(c1ccc(Cn2c(=S)[nH]c3ccc(Br)cc3c2=O)cc1)N1CCN(C2CCCCC2)CC1	-16.9	0.03	i	i	i	i
CC(Cc1cccs1)NC(=S)Nc1ccc(Cl)c(Cl)c1 (centres undefined)	-6.1	-0.19	i	i	i	i
COc1ccc(C2=NN(c3ccccc3)C(=O)/C2=C\c2ccc(O)c(OC)c2)cc1	-3.8	0.63	11*	i	i	i
CC1CN(S(=O)(=O)c2cccc(C(F)(F)F)c2)CC(C)O1 (centres undefined)	-8.6	-4.38*	i	i	i	i
O=C(Nc1ccc(OCC(F)(F)C(F)F)c(C(F)(F)F)c1)c1ccccc1O	-8.4	0.99	i	i	i	-6.6*
CCCCN(CCCC)S(=O)(=O)c1ccc(NC(=O)c2ccc([N+](=O)[O-])cc2Cl)cc1	-7.4	-3.48	7*	i	i	i
COc1ccc(NC(=S)N(CCCN2CCOCC2)C(C)c2cc3ccccc3o2)cc1 (centres undefined)	-11.6	0.32	i	i	i	i
Fc1ccc(CN2CCCN(Cc3nc(-c4ccc5c(c4)OCO5)no3)CC2)cc1	-11.9	-6.75*	i	i	i	i
CN(C)CCCN(C(=O)c1cc(-c2cccs2)nc2ccccc12)c1nc2c(F)cccc2s1	-28.7	0.16	6*	i	i	i
CC(NC(=O)CCN1C(=O)c2ccccc2C1=O)c1ccc2c(c1)CCCC2 (centres undefined)	-1.4	-4.21*	i	i	i	i
SMILES	hERG rescue	Kir21 block	KCNQ1 block	KCNQ1 act	KCNK3 block	KCNK9 block
COc1cc(S(=O)(=O)Nc2ccccc2)ccc1N=Cc1c(C)[nH]n(-c2ccc(C)cc2)c1=O	-2.6	-1.2	i	i	.	-9.62*
Cc1cccc(-n2cc(-c3ccccc3)c3c(=O)[nH]cnc32)c1	-14.0	-0.66	i	i	i	-7.16*
C/C(CCc1oc2ccccc2c1-c1ccc(C)o1)=N/O	-6.2	-0.83	i	i	i	i
Cc1ccc(S(=O)(=O)N2CCN=C2SCc2ccccc2)cc1	-5.0	-2.01	i	i	i	i
O=C(Nc1cccc(C(F)(F)F)c1)C(SCCO)c1ccccc1 (centres undefined)	-11.3	-1.27	i	i	i	-7.45*
COc1ccccc1C(=O)NCCC(=O)N1CCN(S(=O)(=O)c2ccccc2C(F)(F)F)CC1	.	.	.	.	i	.
CCOC(=O)Cc1csc(NC(=O)c2cc(-c3ccncc3)nc3ccccc23)n1	.	.	.	.	i	.
O=C(/C=C/c1ccccc1)CC(O)(c1ccccc1)C(F)(F)F (centres undefined)	-9.7	-6.29*	i	i	i	i
COc1ccc(Cn2c(=S)[nH]c3ccccc32)cc1	7.2*	-0.69	i	i	i	i
Cc1ccc(Sc2c(CO)c(-c3ccccc3)nn2C)cc1	-18.0	2.05	i	i	i	i
COc1cc(NC2c3ncccc3C(=O)N2Cc2ccco2)cc(OC)c1OC (centres undefined)	-4.4	0.78	i	i	i	i
CC(C)Cn1c(N)c(C(=O)COC(=O)c2cnc(Cl)c(Cl)c2)c(=O)n(C)c1=O	-6.6	0.57	6*	i	i	i
S=C1NCCc2ccc(Cl)cc2C1c1ccccc1 (centres undefined)	.	.	.	.	-10*	.
Cc1ccc(S(=O)(=O)Oc2ccccc2/C=C2\SC(=O)NC2=O)cc1	-16.2	1.53	8*	i	i	i
Cc1cc(C)cc(NC(=O)c2cc(C)n(Cc3cccs3)c2C)c1	-12.1	-0.01	i	i	i	i
O=C(/C=C/c1ccc(F)cc1)NC(=S)NNC(=O)[C@H]1C[C@@H]1c1ccccc1	-5.9	1.25	i	i	i	i
C/C(=N/NS(=O)(=O)c1ccc(C(C)(C)C)cc1)c1ccc2c(c1)OCO2	-7.7	0.85	i	i	i	i
CCC(C)NC(=S)N1CCN(C(c2ccccc2)c2ccccc2)CC1 (centres undefined)	-6.7	0.47	i	i	i	-7.66*
Cc1cccc(NC(=O)CSc2nnc(CNC(=O)c3ccco3)o2)c1	-4.2	1.68	i	i	i	i
Cc1cccc(NC(=O)CSc2nnc(C)c(C)n2)c1	-1.8	0.53	i	i	i	i
